Assays:
Assay type in all cases: functional, cell-based
MCF7 = experiment: Anticancer activity against human MCF7 cells after 48 hrs by MTT assay; settings: MCF7, 48 h
Outline: (§1)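 Cells grown in RPMI-1640 or DMEM with 10% FBS at 37 °C, 5% CO2. Seeded at 1 × 10^5 cells/mL in 100 µL per well. Adherent lines were allowed to attach for 12 h before drug; suspension cells were seeded just before drug. Triplicate exposure to a range of compound concentrations for 48 h. MTT (100 µg/well) was added for 4 h at 37 °C, cells lysed with SDS, and OD read at 595 nm.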

[1] = Anticancer activity against human HL60 cells after 48 hrs by MTT assay; settings: HL-60, 48 h; outline: as §1
SW480 = experiment: Anticancer activity against human SW480 cells after 48 hrs by MTT assay; settings: SW480, 48 h; outline: as §1
A549 = experiment: Anticancer activity against human A549 cells after 48 hrs by MTT assay; settings: A549, 48 h; outline: as §1
[2] = Anticancer activity against human SMMC7721 cells after 48 hrs by MTT assay; settings: SMMC-7721, 48 h; outline: as §1

SMILES | IC50 (MCF7) | IC50 [1] | IC50 (SW480) | IC50 (A549) | IC50 [2]
CCCC(=O)OC[C@H]1O[C@H](O[C@@H]2c3cc4c(cc3[C@@H](c3cc(OC)c(O)c(OC)c3)[C@H]3C(=O)OC[C@@H]32)OCO4)[C@@H](OC(=O)CCC)[C@@H](OC(=O)CCC)[C@@H]1OC(=O)CCC | 7.5 µM | 2.71 µM | 4.85 µM | 3.1 µM | 3.84 µM
CCCC(=O)OC[C@H]1O[C@@H](O[C@@H]2c3cc4c(cc3[C@@H](c3cc(OC)c(OC)c(OC)c3)[C@H]3C(=O)OC[C@@H]32)OCO4)[C@H](OC(=O)CCC)[C@@H](OC(=O)CCC)[C@H]1OC(=O)CCC | 22.1 µM | 3.15 µM | 26.5 µM | 17.8 µM | 18.1 µM
CCCC(=O)O[C@@H]1[C@@H](OC(=O)CCC)[C@H](C)O[C@@H](O[C@@H]2c3cc4c(cc3[C@@H](c3cc(OC)c(O)c(OC)c3)[C@H]3C(=O)OC[C@@H]32)OCO4)[C@@H]1OC(=O)CCC | 4.71 µM | 2.54 µM | 5.05 µM | 3.52 µM | 2.68 µM
CCCC(=O)O[C@@H]1[C@@H](O[C@@H]2c3cc4c(cc3[C@@H](c3cc(OC)c(OC)c(OC)c3)[C@H]3C(=O)OC[C@@H]32)OCO4)OC[C@@H](OC(=O)CCC)[C@@H]1OC(=O)CCC | 1.42 µM | 0.6 µM | 1.11 µM | 0.61 µM | 0.78 µM
CCCC(=O)OC[C@H]1O[C@H](O[C@@H]2c3cc4c(cc3[C@@H](c3cc(OC)c(O)c(OC)c3)[C@H]3C(=O)OC[C@@H]32)OCO4)[C@H](OC(=O)CCC)[C@@H](OC(=O)CCC)[C@@H]1OC(=O)CCC | 39.1 µM | 16.9 µM | 38.7 µM | 16 µM | 16.8 µM
CCCC(=O)OC[C@H]1O[C@H](O[C@@H]2c3cc4c(cc3[C@@H](c3cc(OC)c(OC)c(OC)c3)[C@H]3C(=O)OC[C@@H]32)OCO4)[C@@H](OC(=O)CCC)[C@@H](OC(=O)CCC)[C@@H]1OC(=O)CCC | > 40 µM | > 40 µM | > 40 µM | > 40 µM | > 40 µM
CCCC(=O)OC[C@H]1O[C@H](O[C@@H]2c3cc4c(cc3[C@@H](c3cc(OC)c(OC)c(OC)c3)[C@H]3C(=O)OC[C@@H]32)OCO4)[C@H](OC(=O)CCC)[C@@H](OC(=O)CCC)[C@H]1OC(=O)CCC | 1.27 µM | 0.14 µM | 1.65 µM | 0.61 µM | 0.62 µM
CCCC(=O)OC[C@H]1O[C@H](O[C@@H]2c3cc4c(cc3[C@@H](c3cc(OC)c(O)c(OC)c3)[C@H]3C(=O)OC[C@@H]32)OCO4)[C@H](OC(=O)CCC)[C@@H](OC(=O)CCC)[C@H]1OC(=O)CCC | 5.67 µM | 4.89 µM | 10.7 µM | 5.7 µM | 3.78 µM
CCCC(=O)O[C@@H]1[C@@H](OC(=O)CCC)[C@H](C)O[C@@H](O[C@@H]2c3cc4c(cc3[C@@H](c3cc(OC)c(OC)c(OC)c3)[C@H]3C(=O)OC[C@@H]32)OCO4)[C@@H]1OC(=O)CCC | 13.5 µM | 5.32 µM | 16.8 µM | 7.62 µM | 15.2 µM
CCCC(=O)OC[C@H]1O[C@H](O[C@@H]2c3cc4c(cc3[C@@H](c3cc(OC)c(OC)c(OC)c3)[C@H]3C(=O)OC[C@@H]32)OCO4)[C@H](OC(=O)CCC)[C@@H](OC(=O)CCC)[C@@H]1OC(=O)CCC | > 40 µM | > 40 µM | > 40 µM | > 40 µM | > 40 µM
CCCC(=O)OC[C@H]1O[C@@H](O[C@@H]2c3cc4c(cc3[C@@H](c3cc(OC)c(OC)c(OC)c3)[C@H]3C(=O)OC[C@@H]32)OCO4)[C@H](OC(=O)CCC)[C@@H](OC(=O)CCC)[C@@H]1OC(=O)CCC | 1.69 µM | 0.61 µM | 1.26 µM | 1.12 µM | 0.83 µM
CCCC(=O)O[C@@H]1[C@@H](O[C@@H]2c3cc4c(cc3[C@@H](c3cc(OC)c(O)c(OC)c3)[C@H]3C(=O)OC[C@@H]32)OCO4)OC[C@@H](OC(=O)CCC)[C@@H]1OC(=O)CCC | 29.3 µM | 26.5 µM | > 40 µM | 23.2 µM | 17.1 µM
COc1cc([C@@H]2c3cc4c(cc3[C@@H](O[C@@H]3O[C@@H]5CO[C@@H](C)O[C@H]5[C@H](O)[C@H]3O)[C@H]3COC(=O)[C@H]23)OCO4)cc(OC)c1O [ETOPOSIDE] | 32.8 µM | 0.31 µM | 17.1 µM | 11.9 µM | 8.12 µM
CCCC(=O)OC[C@H]1O[C@@H](O[C@H]2[C@H](OC(=O)CCC)[C@@H](OC(=O)CCC)[C@@H](O[C@@H]3c4cc5c(cc4[C@@H](c4cc(OC)c(OC)c(OC)c4)[C@H]4C(=O)OC[C@@H]43)OCO5)O[C@@H]2COC(=O)CCC)[C@H](OC(=O)CCC)[C@@H](OC(=O)CCC)[C@H]1OC(=O)CCC | > 40 µM | > 40 µM | > 40 µM | > 40 µM | > 40 µM
CCCC(=O)OC[C@H]1O[C@H](O[C@H]2[C@H](OC(=O)CCC)[C@@H](OC(=O)CCC)[C@@H](O[C@@H]3c4cc5c(cc4[C@@H](c4cc(OC)c(O)c(OC)c4)[C@H]4C(=O)OC[C@@H]43)OCO5)O[C@@H]2COC(=O)CCC)[C@H](OC(=O)CCC)[C@@H](OC(=O)CCC)[C@@H]1OC(=O)CCC | > 40 µM | > 40 µM | > 40 µM | > 40 µM | > 40 µM
CCCC(=O)OC[C@H]1O[C@@H](O[C@H]2[C@H](OC(=O)CCC)[C@@H](OC(=O)CCC)[C@@H](O[C@@H]3c4cc5c(cc4[C@@H](c4cc(OC)c(O)c(OC)c4)[C@H]4C(=O)OC[C@@H]43)OCO5)O[C@@H]2COC(=O)CCC)[C@H](OC(=O)CCC)[C@@H](OC(=O)CCC)[C@H]1OC(=O)CCC | > 40 µM | 9.59 µM | > 40 µM | 18.6 µM | 20.2 µM
CCCC(=O)OC[C@H]1O[C@H](O[C@H]2[C@H](OC(=O)CCC)[C@@H](OC(=O)CCC)[C@@H](O[C@@H]3c4cc5c(cc4[C@@H](c4cc(OC)c(OC)c(OC)c4)[C@H]4C(=O)OC[C@@H]43)OCO5)O[C@@H]2COC(=O)CCC)[C@H](OC(=O)CCC)[C@@H](OC(=O)CCC)[C@@H]1OC(=O)CCC | > 40 µM | > 40 µM | > 40 µM | > 40 µM | > 40 µM
